Test results: ChEMBL document CHEMBL1145117, “Structures and cytotoxic properties of trichoverroids and their macrolide analogues produced by saltwater culture of Myrothecium verrucaria” (J Med Chem, 2003)

Columns and labels:
[1] = test system: NCI-H522; assay: In vitro antitumor activity against NSCL NCI-H522 tumor cell lines; type: functional, cell-based, Homo sapiens; conditions: Homo sapiens, NCI-H522
[2] = Activity relative to compound 3 (set to 1.0) was evaluated against H116 colon tumor cell lines; type: functional, Homo sapiens
In short: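 Disk diffusion soft agar colony formation assay on human H116 colon tumor cells, with 15 µL of sample applied to a disk and zone units read. Relative activity = (dilution required for 500 zone units × 100)/(mg/mL), normalised to a reference compound set at 1.0.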

[3] = test system: HCT-116; assay: In vitro antitumor activity against colon HCT116 tumor cell lines; type: functional, cell-based, Homo sapiens; conditions: Homo sapiens, HCT-116
[4] = test system: UACC-62; assay: In vitro antitumor activity against melanoma UACC-62 tumor cell lines; type: functional, cell-based, Homo sapiens; conditions: Homo sapiens, UACC-62
[5] = test system: A549; assay: In vitro antitumor activity against NSCL A549/ATCC tumor cell lines; type: functional, cell-based, Homo sapiens; conditions: Homo sapiens, A549
[6] = test system: RXF 393; assay: In vitro antitumor activity against renal RXF 393 tumor cell lines; type: functional, cell-based, Homo sapiens; conditions: Homo sapiens, RXF 393
[7] = test system: MC-38; assay: Selectivity was evaluated against Murine tumor ZC38 colon adenocarcinoma cell lines- ZL1210 lymphocytic leukemia cell lines at a concentration of 550 ug/mL; type: functional, Mus musculus
In short: (§1)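 Disk diffusion soft agar colony formation assay with zone units read for murine L1210, C38 and CFU-GM (bone marrow) cells and for human H116, H125 and CEM cells. Selectivity is the zone-unit difference between the paired cell lines. A solid tumor minus leukemia or normal difference above 250 units counts as solid tumor selective.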

[8] = organism: Homo sapiens; assay: Concentration giving 500 zone units against H116 colon tumor cell lines; type: functional
In short: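 Disk diffusion soft agar colony formation assay on human H116 colon tumor cells. Each sample was applied to a disk as 15 µL, and activity was read as zone units. The value is the sample concentration that gave 500 zone units.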

[9] = test system: MDA-MB-435; assay: In vitro antitumor activity against breast MDA-MB-435 tumor cell lines; type: functional, cell-based, Homo sapiens; conditions: Homo sapiens, MDA-MB-435
[10] = test system: MDA-N; assay: In vitro antitumor activity against breast MDA-N tumor cell lines; type: functional, cell-based, Homo sapiens; conditions: Homo sapiens, MDA-N
[11] = test system: NCI-H226; assay: In vitro antitumor activity against NSCL NCI-H226 tumor cell lines; type: functional, cell-based, Homo sapiens; conditions: Homo sapiens, NCI-H226
[12] = test system: M14; assay: In vitro antitumor activity against melanoma M14 tumor cell lines; type: functional, cell-based, Homo sapiens; conditions: Homo sapiens, M14
[13] = test system: L1210; assay: Selectivity was evaluated murine tumor against ZL1210 lymphocytic leukemia cell lines- ZCFU-GM normal bone marrow cell lines at a concentration of 550 ug/mL; type: functional, Mus musculus; in short: as §1
[14] = test system: HCT-15; assay: In vitro antitumor activity against colon HCT-15 tumor cell lines; type: functional, cell-based, Homo sapiens; conditions: Homo sapiens, HCT-15
[15] = test system: HL-60; assay: In vitro antitumor activity against leukemia HL-60(TB) tumor cell lines; type: functional, cell-based, Homo sapiens; conditions: Homo sapiens, HL-60
[16] = test system: MCF7; assay: In vitro antitumor activity against breast MCF-7 tumor cell lines; type: functional, cell-based, Homo sapiens; conditions: Homo sapiens, MCF7
[17] = test system: A498; assay: In vitro antitumor activity against renal A498 tumor cell lines; type: functional, cell-based, Homo sapiens; conditions: Homo sapiens, A498
[18] = test system: COLO 205; assay: In vitro antitumor activity against colon COLO 205 tumor cell lines; type: functional, cell-based, Homo sapiens; conditions: Homo sapiens, COLO 205
[19] = Selectivity was evaluated against human ZH116 colon cell lines-CEM lymphocytic leukemia cell lines at a concentration of 550 ug/mL; type: functional; in short: as §1
[20] = test system: NCI-H125; assay: Selectivity was evaluated against human ZH125 lung non small cell carcinoma cell lines-CEM lymphocytic leukemia cell lines at a concentration of 550 ug/mL; type: functional; in short: as §1
[21] = test system: MOLT-4; assay: In vitro antitumor activity against leukemia MOLT-4 tumor cell lines; type: functional, cell-based, Homo sapiens; conditions: Homo sapiens, MOLT-4
[22] = test system: 786-0; assay: In vitro antitumor activity against renal 786-0 tumor cell lines; type: functional, cell-based, Homo sapiens; conditions: Homo sapiens
[23] = test system: MC-38; assay: Selectivity was evaluated against murine tumor ZC38 colon adenocarcinoma cell lines- ZCFU-GM normal bone marrow cell lines at a concentration of 550 ug/mL; type: functional, Mus musculus; in short: as §1
[24] = test system: SK-MEL-2; assay: In vitro antitumor activity against melanoma SK-MEL-2 tumor cell lines; type: functional, cell-based, Homo sapiens; conditions: Homo sapiens, SK-MEL-2
[25] = test system: CCRF-CEM; assay: In vitro antitumor activity against leukemia CCRF-CEM tumor cell lines; type: functional, cell-based, Homo sapiens; conditions: Homo sapiens, CCRF-CEM

## C/C1=C\C(=O)OC[C@]23CC[C@](C)(O)[C@H]4C[C@@]5(O)[C@H](O[C@H]42)[C@H](O)[C@@H](OC(=O)/C=C\C=C\[C@@H]2O[C@H](C1)O[C@H]2C)[C@]35C [Miophytocen C]
[1]
  IC50: > 10 µM
[2]
  Relative activity: 1
[3]
  IC50: > 10 µM
[4]
  IC50: > 10 µM
[5]
  IC50: > 10 µM
[6]
  IC50: > 10 µM
[7]
  Selectivity: -350 zone unit
[8]
  Concentration: 550 µg/mL
[9]
  IC50: > 10 µM
[10]
  IC50: > 10 µM
[11]
  IC50: > 10 µM
[12]
  IC50: > 10 µM
[13]
  Selectivity: 300 zone unit
[14]
  IC50: > 10 µM
[15]
  IC50: > 10 µM
[16]
  IC50: > 10 µM
[17]
  IC50: > 10 µM
[18]
  IC50: > 10 µM
[19]
  Selectivity: -50 zone unit
[20]
  Selectivity: -50 zone unit
[21]
  IC50: > 10 µM
[22]
  IC50: > 10 µM
[23]
  Selectivity: -50 zone unit
[24]
  IC50: > 10 µM
[25]
  IC50: > 10 µM
